# In the library only some 0.63% were active in any assay of this set; here they are far more common.
# TRPML3 ag: activates the human TRPML3 channel; HEK293 TRPML3-YFP, Fluo-8 calcium fluorescence; 100% = the carbachol control signal; activation, % at 3 µM; Q8TDD5; actives 0.29% (n = 220,000);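 active = activation above its plate's cutoff, the mean activation of the plate's test wells plus 3 SD, cut at about 12% in these data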;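 also: 0% = DMSO only wells and 100% = carbachol wells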
#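 Test system – HEK293 line with stable expression of human TRPML3-YFP channel · Control set – carbachol 87 µM final as high control (100%), DMSO as low control (0%) · Signal – Fluo-8 calcium dye fluorescence, ex 470-495, em 515-575 nm · Incubation – 1-h 37 °C dye load, 5-s basal, 120-s post-compound reads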
# zfTRPN1 agonist: activates the zebrafish TRPN1 channel. HEK293 zebrafish TRPN1-YFP, Fluo-8 calcium fluorescence; 100% = response to 87 µM carbachol. activation, % at 3 µM. actives 0.18% (n = 220,000). AID 1424;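 active = activation above its plate's cutoff, the mean activation of test wells on that plate plus 3 SD, cut at about 19% in these data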;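 also: 0% = DMSO alone and 100% = 87 µM carbachol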
#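 Material – zebrafish TRPN1-YFP in HEK293 cells · Doses – 3 µM single point · Schedule – dye 1 h 37 °C plus 30 min RT · Signal – Fluo-8 calcium fluorescence, excitation 470-495 nm, emission 515-575 nm · Read-out – % activation versus carbachol response · Control set – carbachol high, DMSO low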
# IDE inh: inhibits human insulin-degrading enzyme in HEK cells; FAbetaB cleavage, fluorescence polarization; inhibition, % at 5.59 µM; actives 0.41% (n = 320,000); AID 434962;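 active = percent inhibition above the average of all tested compounds plus 3 SD, set per screening campaign, cut at about 16% in these data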;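 also: IDE supplied by intact live HEK cells; FP after avidin binding of uncleaved biotin substrate so inhibition keeps polarization high; 0% = DMSO wells and 100% = 60 µM reference IDE inhibitor Ii1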
# Target sequence (P14735 whole entry, looked up): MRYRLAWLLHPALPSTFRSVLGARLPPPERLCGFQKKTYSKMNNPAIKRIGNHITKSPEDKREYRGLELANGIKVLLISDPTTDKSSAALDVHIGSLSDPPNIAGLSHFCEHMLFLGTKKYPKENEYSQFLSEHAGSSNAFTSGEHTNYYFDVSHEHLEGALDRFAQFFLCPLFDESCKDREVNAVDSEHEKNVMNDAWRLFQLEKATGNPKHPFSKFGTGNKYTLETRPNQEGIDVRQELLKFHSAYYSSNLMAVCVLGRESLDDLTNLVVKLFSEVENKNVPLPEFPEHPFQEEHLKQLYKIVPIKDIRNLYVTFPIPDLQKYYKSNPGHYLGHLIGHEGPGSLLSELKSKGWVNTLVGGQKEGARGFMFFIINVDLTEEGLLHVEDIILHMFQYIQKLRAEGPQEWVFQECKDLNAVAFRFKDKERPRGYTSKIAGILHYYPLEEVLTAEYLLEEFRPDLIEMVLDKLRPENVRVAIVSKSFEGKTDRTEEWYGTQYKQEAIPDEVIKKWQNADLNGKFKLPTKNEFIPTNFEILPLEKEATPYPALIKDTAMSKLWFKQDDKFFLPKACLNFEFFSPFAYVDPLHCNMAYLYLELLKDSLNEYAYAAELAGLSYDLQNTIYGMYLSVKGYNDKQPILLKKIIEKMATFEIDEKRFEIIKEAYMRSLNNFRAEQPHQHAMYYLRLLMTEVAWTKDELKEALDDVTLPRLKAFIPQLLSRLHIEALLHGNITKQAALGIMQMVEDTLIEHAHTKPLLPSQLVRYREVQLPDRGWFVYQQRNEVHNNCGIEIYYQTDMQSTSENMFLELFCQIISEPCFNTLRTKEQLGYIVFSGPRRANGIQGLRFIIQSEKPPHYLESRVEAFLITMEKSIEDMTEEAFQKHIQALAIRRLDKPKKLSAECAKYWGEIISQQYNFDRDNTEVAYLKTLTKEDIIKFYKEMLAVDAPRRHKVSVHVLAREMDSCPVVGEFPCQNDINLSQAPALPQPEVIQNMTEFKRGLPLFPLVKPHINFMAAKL
# IDE cell activ: IDE (human) activation, cell-based; P14735; HEK cells, FAbeta-B cleavage, fluorescence polarization; 0% vehicle, 100% cell-free pure enzyme wells; activation, % at 5.96 µM; actives 0.073% (n = 340,000);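 active = activation above the mean of all tested compounds plus 3 SD, set per screening campaign, cut at about 17% in these data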
# IDE cell inh cf: cellular human IDE inhibition, confirmation; shares compounds with IDE inh; HEK cells, FAbetaB cleavage, fluorescence polarization; inhibition, % at 5.59 µM; actives 51% (n = 1,200); AID 435028;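 active = mean inhibition across triplicate wells above the cutoff set by the earlier primary insulin-degrading enzyme screen, cut at about 16% in these data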;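 also: 0% = DMSO wells and 100% = 60 µM reference IDE inhibitor Ii1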
# HEK293 tox: kills HEK cells in IDE inhibitor counter-screen; actives 28% (n = 1,200); HEK293 cytotoxicity, ATP luminescence; inhibition, % at 5.59 µM; AID 449730; shares compounds with IDE inh; in the data active = inhibition above about 22%;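 also: 0% = vehicle wells and 100% = reference cytotoxic drug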
# IDE FP artifact: fluorescence interference counter-screen for IDE inhibitors; shares compounds with IDE inh; FP counterscreen for fluorescent artifacts, IDE probe project; IC50, µM; 30 tested, under 10 active; call rule not given here
# The depositor's hits bear a star; x = no result given.
SMILES,TRPML3 ag,zfTRPN1 agonist,IDE inh,IDE cell activ,IDE cell inh cf,HEK293 tox,others
Cn1nc(N)c2c(-c3ccccc3)c(C#N)c(N)nc21,0,-1,2,1,x,x,
CCOc1cc(-c2nc3n(c(=O)c2C#N)CCS3)ccc1O,x,x,25*,-31,41*,15,
N#CC1=C(N)Oc2cc(O)ccc2C1c1ccncc1 (configuration not stated),0,0,131*,-16,11,11,
C/C(=N\NC(=O)c1nnn(-c2nonc2N)c1CN(C)c1ccccc1)c1cccc(O)c1,x,x,10,-1,x,x,
CCSc1ccccc1C(=O)Nc1cc(OC)c(OC)c(OC)c1,0,-1,18*,-9,10,9,
Oc1ccc(Cl)cc1C=Nc1ccccc1Br,0,0,1,7,x,x,
O=C(CSc1nnc(-c2cccc(Cl)c2)n1Cc1ccco1)Nc1ccc2cn[nH]c2c1,x,x,x,x,x,x,IDE FP artifact=>55
CCOC(=O)C1C(=O)NC(SCC(N)=O)=C(C#N)C1c1ccccc1OCC (configuration not stated),2,6,37*,-34,31*,6,
N#C/C(=C\c1ccccn1)c1nc2ccccc2s1,8,26*,28*,-60,46*,17,
COc1ccc(Cl)cc1C(=O)CSc1nnnn1C1CCCCC1,5,-1,8,6,x,x,
CNc1nc(C)nc(-n2nc(C)cc2C)n1,0,4,2,-1,x,x,
C=CCC[C@H](Cc1ccc(F)cc1)C(=O)OC[C@@H](NC(=O)[C@H](CC=C)CC(=O)NCCO)c1ccccc1,x,x,3,4,x,x,
O=c1c2[nH]c3ccc(Br)cc3c2ncn1CCCn1ccnc1,3,1,21*,-9,6,19,
O=C1COc2ccc3ccccc3c21,x,x,2,0,x,x,
Nc1ccc(C(=O)Nc2ccco2)cc1,1,1,9,-1,x,x,
COc1ccc2c(=O)c(Oc3ccc(C(=O)O)cc3)c(C(F)(F)F)oc2c1,1,1,18*,1,4,7,
CCCOc1ccc(/C=C2\SC(=S)N(CC3CCCO3)C2=O)cc1 (configuration not stated),0,2,0,4,x,x,
O=C(/C=C/c1ccccc1)Nc1cccc(C(=O)N2CCCC2)c1,x,x,x,-1,x,x,
COc1ccc2[nH]c3c(=O)n(/N=C/c4ccc(OC)c(CN5CCCC5)c4)c(C)nc3c2c1,0,-1,17*,-9,5,13,
O=C1NC(=S)N(C(=O)c2ccc(F)cc2)/C1=C/c1ccccc1,5,14,28*,-24,32*,13,
CSC1=NSC2=NC(=O)/C(=C/c3coc4ccc(O)cc4c3=O)C(=N)N12,1,1,30*,-49,37*,8,
CCN1C(c2ccccc2)=C(c2ccccc2)S/C1=C\C=C1/SC(=S)N(C)C1=O,1,-1,2,-4,x,x,
NS(=O)(=O)c1ccc(CCNC(=O)Cc2ccc(Cl)cc2)cc1,x,x,-1,3,x,x,
O=c1oc2ccc(Br)cc2cc1-c1nc2ccccc2o1,0,0,20*,-22,73*,10,
CC(C)(C)NC(=O)NC(=O)CN1CCN(c2cccc(Cl)c2)CC1,2,2,41*,-29,22*,13,
SMILES,TRPML3 ag,zfTRPN1 agonist,IDE inh,IDE cell activ,IDE cell inh cf,HEK293 tox,others
CN(C)c1ccc(/C=C2\SC(N3CCCCC3)=NC2=O)cc1,x,x,16*,-23,27*,13,
Cc1cccc(N2CCN(C(=O)CCn3c(=O)[nH]c4ccsc4c3=O)CC2C)c1 (configuration not stated),x,x,24*,-14,16,9,
O=C(CSc1nnc(-c2cccc(Cl)c2)n1Cc1ccco1)c1ccc2ccccc2c1,x,x,x,x,x,x,IDE FP artifact=>55
Cc1cc(NC(=O)C(C)SCC(=O)N(C)CC(=O)Nc2ccccc2Br)no1 (configuration not stated),x,x,3,0,x,x,
CCCN1C(=O)/C(=C/c2c(N3CCNC(=O)C3CC(=O)OCC)nc3c(C)cccn3c2=O)SC1=S (configuration not stated),12*,28*,65*,-130,29*,32*,
NNC(=O)c1csc(-c2cccc(C(F)(F)F)c2)n1,0,-1,-3,5,x,x,
CCOC(=O)N1CCN(S(=O)(=O)N2CCCC(C(=O)NC(C)c3ccccc3)C2)CC1 (configuration not stated),x,x,18*,-1,7,10,
CCCCOc1ncnc2c1[nH]c1ccccc12,3,3,7,-10,x,x,
Cc1ccc(/C=C/C(=O)NC(=S)Nc2ccc(S(=O)(=O)Nc3cc(C)on3)cc2)cc1,x,x,25*,-10,21*,8,
O=C(Nc1cc(C(F)(F)F)cc(C(F)(F)F)c1)c1csc(-c2ccncc2)n1,x,x,x,x,x,x,IDE FP artifact=>55
c1ccc(NC2=Nc3cccc4cccc2c34)cc1,0,-1,0,4,x,x,
CN(c1ccc(OCC(=O)OCc2nnc(-c3ccccc3)o2)cc1)S(=O)(=O)c1ccc(Cl)cc1,x,x,2,0,x,x,
CCNc1c2c3c(cccc3n(C)c1=O)C(=O)c1ccccc1-2,88*,195*,62*,x,26*,17,
CC1(C2CC2)NC(=O)N(CC(=O)Nc2ccccc2-c2ccccc2)C1=O (configuration not stated),-1,1,-1,-3,x,x,
O=C(CSc1nnc(CCCOc2ccc(Cl)cc2Cl)o1)Nc1ccc(C(=O)O)cc1,0,0,18*,2,6,7,
CCOc1cc(N(CC)CC)ccc1/C=C(/C#N)c1nc2ccccc2[nH]1,3,7,108*,-115,144*,29*,
Cc1ccc(NC(=O)c2cc(-n3cnnc3)ccc2Cl)cc1,0,2,-2,7,x,x,
COc1ccccc1NC(=O)CSc1nnc(Cc2cc(=O)[nH]c(=O)[nH]2)n1-c1ccccc1,0,1,19*,-7,3,3,
COc1ccc(OCCNC(=O)Nc2cc(F)c(F)cc2Cl)cc1,0,0,18*,-9,3,6,
CSc1cccc(NC(=O)c2[nH]c(C)c(C(C)=O)c2C)c1,x,x,-1,0,x,x,
CC(=O)Oc1ccc(/C=C2/SC(=S)N(Cc3ccccc3)C2=O)cc1,x,x,16*,-29,78*,12,
COc1cccc(NC(=O)N2CCN(c3ccc(C(F)(F)F)cn3)CC2)c1,2,2,18*,-7,8,26*,
CCCCN1C(=O)c2cccc3cc(O)cc(c23)C1=O,x,x,21*,-10,28*,12,
C[C@@H]1C=C(C(=O)NCc2nc3ccccc3[nH]2)O[C@H](OCc2ccc(CO)cc2)C1,x,x,3,0,x,x,

# Screening data (PubChem BioAssay)
